# Measured values from ChEMBL document CHEMBL4152308, “Synthesis and biological evaluation of novel 2-oxo-1,2-dihydroquinoline-4-carboxamide derivatives for the treatment of esophageal squamous cell carcinoma” (Eur J Med Chem, 2018).
# The source made the active and inactive calls. The rule behind the calls is not given here.
# Assays:
# KYSE-70 cell line [1] = experiment: Antiproliferative activity against human KYSE-70 cells after 72 hrs by MTT assay; type: functional, cell-based; conditions: KYSE-70, 72 h
# In short: (§1)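 Cells grown as monolayers at 37 °C, 5% CO2, mycoplasma-checked, in exponential phase. Cells seeded in 96-well plates, 24 h attachment, then compound added for 72 h. MTT 0.3 mg/mL for 3 h at 37 °C, DMSO solubilization, absorbance at 570 nm. Inhibition = (1 − A/C) × 100%. IC50 from log(concentration) vs % inhibition plot; triplicate wells, SD from ≥3 independent experiments.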
# KYSE-410 [2] = experiment: Antiproliferative activity against human KYSE410 cells after 72 hrs by MTT assay; type: functional, cell-based; conditions: KYSE-410, 72 h; in short: as §1
# KYSE-410 [3] = experiment: Cell cycle arrest in human KYSE410 cells assessed as accumulation at G1 phase at 5 uM after 24 to 48 hrs by propidium iodide staining based flow cytometry (reference value: 65.4%); type: functional
# SK-OV-3 = experiment: Antiproliferative activity against human SKOV3 cells after 72 hrs by MTT assay; type: functional, cell-based; conditions: SK-OV-3, 72 h; in short: as §1
# KYSE-410 [4] = experiment: Cell cycle arrest in human KYSE410 cells assessed as accumulation at S phase at 5 uM after 24 to 48 hrs by propidium iodide staining based flow cytometry (reference value: 22.3%); type: functional
# OVCAR-8 = experiment: Antiproliferative activity against human OVCAR8 cells after 72 hrs by MTT assay; type: functional, cell-based; conditions: OVCAR-8, 72 h; in short: as §1
# MIA PaCa-2 [5] = experiment: Antiproliferative activity against human MIAPaCa2 cells after 72 hrs by MTT assay; type: functional, cell-based; conditions: MIA PaCa-2, 72 h; in short: as §1
# MIA PaCa-2 [6] = experiment: Inhibition of autophagy in human MIAPaCa2 cells assessed as decrease in bafilomycin-induced LC3B level at 1 to 10 uM after 24 hrs by Western blot analysis; type: functional, cell-based
# In short: (§2)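 Cells treated 24 h at indicated concentrations, with bafilomycin for induced-LC3B readouts. Lysis in RIPA with protease inhibitors, BCA protein assay, samples heated 5 min at 100 °C. Equal protein run on 15% SDS-PAGE, transferred to PVDF. Anti-LC3B primary overnight at 4 °C, GAPDH as loading control, anti-rabbit secondary, TBST washes.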
# KYSE-410 [7] = experiment: Cell cycle arrest in human KYSE410 cells assessed as accumulation at G2 phase at 5 uM after 24 to 48 hrs by propidium iodide staining based flow cytometry (reference value: 12.2%); type: functional
# KYSE-410 [8] = experiment: Inhibition of autophagy in human KYSE410 cells assessed as decrease in bafilomycin-induced LC3B level at 1 to 10 uM after 24 hrs by Western blot analysis; type: functional, cell-based; in short: as §2
# KYSE-410 [9] = experiment: Cell cycle arrest in human KYSE410 cells assessed as accumulation at G1 phase at 1 uM after 24 to 48 hrs by propidium iodide staining based flow cytometry (reference value: 65.4%); type: functional
# KYSE-410 [10] = experiment: Cell cycle arrest in human KYSE410 cells assessed as accumulation at G2 phase at 1 uM after 24 to 48 hrs by propidium iodide staining based flow cytometry (reference value: 12.2%); type: functional
# KYSE-410 [11] = experiment: Cell cycle arrest in human KYSE410 cells assessed as accumulation at S phase at 1 uM after 24 to 48 hrs by propidium iodide staining based flow cytometry (reference value: 22.3%); type: functional
# KYSE-70 cell line [12] = experiment: Inhibition of colony formation in human KYSE-70 cells at 0.4 to 30 uM after 7 days by crystal violet staining based assay; type: functional, cell-based
# In short: (§3)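 Seeding at 250 cells/well in 96-well plates, attached 24 h, then serial compound dilutions added at 37 °C. Culture continued 7 days until colonies formed. Colonies washed, stained with 2% crystal violet for 1 h, then rinsed thoroughly with water.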
# KYSE-410 [13] = experiment: Inhibition of colony formation in human KYSE410 cells at 0.4 to 30 uM after 7 days by crystal violet staining based assay; type: functional, cell-based; in short: as §3
# KYSE-410 [14] = experiment: Induction of autophagy in human KYSE410 cells assessed as increase in LC3B level at 10 to 50 uM after 24 hrs by Western blot analysis; type: functional, cell-based; in short: as §2
SMILES,IC50 (KYSE-70 cell line [1]) [µM],IC50 (KYSE-410 [2]) [µM],also measured
Cc1ccc(-c2ccc3c(C(=O)Nc4cccc(F)c4)cc(=O)[nH]c3c2)cc1,> 20,> 20,–
Nc1ccc(-c2ccc3c(C(=O)Nc4cccc(F)c4)cc(=O)[nH]c3c2)cc1,> 20,> 20,–
O=C(Nc1cc(F)cc(F)c1)c1cc(=O)[nH]c2c(O)cccc12,> 20,> 20,–
O=C(Nc1cccc(F)c1)c1cc(=O)[nH]c2cc(Br)ccc12,8.9,7.3,Activity (KYSE-410 [3]): 53.6%; IC50 (SK-OV-3): 10.6 µM; Activity (KYSE-410 [4]): 24%; IC50 (OVCAR-8): 5.8 µM; IC50 (MIA PaCa-2 [5]): 7.5 µM; inhibition (MIA PaCa-2 [6]): Active; Activity (KYSE-410 [7]): 22.4%; inhibition (KYSE-410 [8]): Active; Activity (KYSE-410 [9]): 61.9%; Activity (KYSE-410 [10]): 13%; Activity (KYSE-410 [11]): 25.1%
O=C(Nc1cccc(F)c1)c1cc(=O)n(Cc2ccccc2)c2cc(Br)ccc12,> 20,> 20,–
CC(C)(C)c1ccc(NC(=O)c2cc(=O)[nH]c3cc(Br)ccc23)cc1,> 20,> 20,inhibition (KYSE-70 cell line [12]): inactive; inhibition (KYSE-410 [13]): inactive
O=C(Nc1cccc(F)c1)c1cc(=O)[nH]c2cc(-c3cccnc3F)ccc12,> 20,11.6,–
C#Cc1ccc2c(C(=O)Nc3cccc(F)c3)cc(=O)[nH]c2c1,9.5,9.7,–
O=C(Nc1ccc(Cl)cc1)c1cc(=O)[nH]c2cc(Br)ccc12,> 20,> 20,–
O=C(Nc1cccc(F)c1)c1cc(=O)[nH]c2cc(-c3ccsc3)ccc12,5.1,4.3,Activity (KYSE-410 [3]): 22.6%; IC50 (SK-OV-3): 6.7 µM; Activity (KYSE-410 [4]): 22.4%; IC50 (OVCAR-8): 13.4 µM; IC50 (MIA PaCa-2 [5]): 4.5 µM; Activity (KYSE-410 [7]): 54.9%; Activity (KYSE-410 [9]): 63.6%; Activity (KYSE-410 [10]): 14.7%; Activity (KYSE-410 [11]): 21.7%
C=Cc1ccc2c(C(=O)Nc3cccc(F)c3)cc(=O)[nH]c2c1,9.7,13.6,–
COc1ccccc1NC(=O)c1cc(=O)[nH]c2cc(Br)ccc12,> 20,> 20,–
CC(C)(C)c1ccc(-c2ccc3c(C(=O)Nc4cccc(F)c4)cc(=O)[nH]c3c2)cc1,> 20,> 20,–
COc1ccc2c(C(=O)Nc3cc(F)cc(F)c3)cc(=O)[nH]c2n1,> 20,> 20,–
O=C(Nc1ccc(Cl)cc1)c1ccnc2cc(Br)ccc12,> 20,> 20,–
O=C(Nc1ccccn1)c1cc(=O)[nH]c2cc(Br)ccc12,11,9.8,Activity (KYSE-410 [3]): 62.1%; IC50 (SK-OV-3): > 20 µM; Activity (KYSE-410 [4]): 19.5%; IC50 (OVCAR-8): > 20 µM; IC50 (MIA PaCa-2 [5]): 21.3 µM; Activity (KYSE-410 [7]): 18.5%; Activity (KYSE-410 [9]): 70.8%; Activity (KYSE-410 [10]): 10.8%; Activity (KYSE-410 [11]): 18.5%
O=C(c1cc(=O)[nH]c2cc(Br)ccc12)N1CCCCC1,> 20,> 20,–
COc1ccc(OC)c(NC(=O)c2cc(=O)[nH]c3cc(Br)ccc23)c1,> 20,> 20,–
O=C(Nc1ccc(F)cc1)c1ccnc2cc(Br)ccc12,> 20,> 20,–
O=C(Nc1cccc(F)c1)c1cc(=O)[nH]c2cc(-c3ccc(F)cc3)ccc12,3.3,10.3,IC50 (SK-OV-3): 16.6 µM; IC50 (OVCAR-8): 22.3 µM; IC50 (MIA PaCa-2 [5]): 19.3 µM
COc1cccc(NC(=O)c2cc(=O)[nH]c3cc(Br)ccc23)c1,> 20,> 20,–
CCN(CC)CCCC(C)Nc1ccc2c(C(=O)Nc3cccc(F)c3)cc(=O)[nH]c2c1 (stereo not given),> 20,> 20,Activity (KYSE-410 [14]): Active
O=C(Nc1cccc(F)c1)c1cc(=O)[nH]c2cc(C3CC3)ccc12,> 20,> 20,–
O=C(Nc1cccc(F)c1)c1cc(=O)[nH]c2cc(-c3ccc(F)nc3)ccc12,> 20,> 20,–
O=C(Nc1cccc(F)c1)c1cc(=O)[nH]c2cc(-c3ccc(F)c(CO)c3)ccc12,> 20,> 20,–
CCN(CC)CCCC(C)Nc1ccc(NC(=O)c2cc(=O)[nH]c3cc(F)ccc23)cc1F (stereo not given),> 20,> 20,Activity (KYSE-410 [14]): Active
COc1ccccc1NC(=O)c1ccnc2cc(Br)ccc12,> 20,> 20,–
